The source of these data is ChEMBL document CHEMBL1132342, “Novel hypotensive agents from Verbesina caracasana. 6. Synthesis and pharmacology of caracasandiamide” (1999).

Test [1] deals with Rattus norvegicus. As to the kind of experiment: Change in diastolic blood pressure after iv administration of 2.5 ug/kg in anesthetized rats.
In test [2] the test system is Rattus norvegicus. Nature of the test: Change in heart rate after iv administration of 2.5 ug/kg in anesthetized rats.
Test [3] relates to Rattus norvegicus. Nature of the test: Maximum rate of rise of the left ventricular isovolumetric pressure was measured after iv administration of 2.5 mg/kg in anesthetized rats; ratio given for dP/dt. It counts as functional, Heart left ventricle.
Test [4] has as its system Rattus norvegicus. As to the kind of experiment: Change in systolic blood pressure after iv administration of 2.5 mg/kg in anesthetized rats. It is filed as functional, Artery.
Test [5] relates to Rattus norvegicus. Nature of the test: Maximum rate of rise of the left ventricular isovolumetric pressure was measured after iv administration of 1 mg/kg in anesthetized rats. It is filed as functional, Heart left ventricle.
Test [6] deals with Rattus norvegicus. Nature of the test: Change in diastolic blood pressure after iv administration of 1 mg/kg in anesthetized rats. It counts as functional, Artery.
In test [7] the test system is Rattus norvegicus. Nature of the test: Change in heart rate after iv administration of 1 mg/kg in anesthetized rats. It counts as functional.
Test [8] deals with Rattus norvegicus. As to the kind of experiment: Change in systolic blood pressure after iv administration of 1 mg/kg in anesthetized rats. It is filed as functional, Artery.
Test [9] concerns Rattus norvegicus. As to the kind of experiment: Change in systolic blood pressure after iv administration of 25 uM/kg in anesthetized rats. It counts as functional, Artery. Summed up:
(§1)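 Doses were 4.12 µM/kg (two agents), guanethidine 25, clonidine 0.108, hexamethonium 12, reserpine 8, papaverine 5 and histamine […]. Peak changes in systolic BP or HR were recorded.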

The test system of test [10] is Rattus norvegicus. As to the kind of experiment: Change in heart rate after iv administration of 25 uM/kg in anesthetized rats. It is filed as functional.
Test [11] concerns Rattus norvegicus. As to the kind of experiment: Maximum rate of rise of the left ventricular isovolumetric pressure was measured after iv administration of 25 uM/kg in anesthetized rats; ratio given for dP/dt. It is filed as functional, Heart left ventricle.
For test [12], the system named is Rattus norvegicus. As to the kind of experiment: Change in diastolic blood pressure after iv administration of 25 uM/kg in anesthetized rats. It is filed as functional, Artery.
Test [13] has as its system Rattus norvegicus. As to the kind of experiment: Maximum rate of rise of the left ventricular isovolumetric pressure was measured after iv administration of 12 uM/kg in anesthetized rats. It is filed as functional, Heart left ventricle.
Test [14] has as its system Rattus norvegicus. As to the kind of experiment: Change in systolic blood pressure after iv administration of 12 uM/kg in anesthetized rats. It counts as functional, Artery. The gist of the method:
as §1

Test [15] has as its system Rattus norvegicus. Nature of the test: Change in heart rate after iv administration of 12 uM/kg in anesthetized rats. It counts as functional.
The subject of test [16] is Rattus norvegicus. Nature of the test: Change in diastolic blood pressure after iv administration of 12 uM/kg in anesthetized rats. It counts as functional, Artery.
For test [17], the system named is Rattus norvegicus. As to the kind of experiment: Change in diastolic blood pressure after iv administration of 0.625 mg/kg in anesthetized rats. It is filed as functional, Artery.
Test [18] has as its system Rattus norvegicus. As to the kind of experiment: Change in heart rate after iv administration of 0.625 ug/kg in anesthetized rats.
Test [19] deals with Rattus norvegicus. As to the kind of experiment: Change in systolic blood pressure after iv administration of 0.625 ug/kg in anesthetized rats.
The subject of test [20] is Rattus norvegicus. As to the kind of experiment: Maximum rate of rise of the left ventricular isovolumetric pressure was measured after iv administration of 0.625 mg/kg in anesthetized rats. It counts as functional, Heart left ventricle.
Test [21] concerns Rattus norvegicus. As to the kind of experiment: Change in heart rate after iv administration of 5 uM/kg in anesthetized rats. It is filed as functional. Summed up: as §1
Test [22] has as its system Rattus norvegicus. Nature of the test: Change in systolic blood pressure after iv administration of 5 uM/kg in anesthetized rats. It counts as functional, Artery.
Test [23] concerns Rattus norvegicus. Nature of the test: Change in diastolic blood pressure after iv administration of 5 uM/kg in anesthetized rats. It counts as functional, Artery.
Test [24] concerns Rattus norvegicus. Nature of the test: Maximum rate of rise of the left ventricular isovolumetric pressure was measured after iv administration of 5 uM/kg in anesthetized rats; ratio given for dP/dt. It counts as functional, Heart left ventricle.
Test [25] relates to Rattus norvegicus. As to the kind of experiment: Change in heart rate after iv administration of 8 uM/kg in anesthetized rats. It is filed as functional. Summed up: as §1
Test [26] relates to Rattus norvegicus. Nature of the test: Maximum rate of rise of the left ventricular isovolumetric pressure was measured after iv administration of 8 uM/kg in anesthetized rats; ratio given for dP/dt. It counts as functional, Heart left ventricle.
In test [27] the test system is Rattus norvegicus. Nature of the test: Change in systolic blood pressure after iv administration of 8 uM/kg in anesthetized rats. It is filed as functional, Artery.
Test [28] deals with Rattus norvegicus. Nature of the test: Change in diastolic blood pressure after iv administration of 8 uM/kg in anesthetized rats. It counts as functional, Artery.

Regarding `CC(=O)OCC[N+](C)(C)C` [ACETYLCHOLINE], the BP is -31 mmHg in test [1] and -25 mmHg in [4]. For the same compound, the Heart rate in test [2] is -27 beats min-1. The dP/dt in [3] is -4451 mmHg s-1.

For the compound `CNC[C@H](O)c1ccc(O)c(O)c1` [EPINEPHRINE], in test [5], the dP/dt came to 8416 mmHg s-1. Besides, the values for the BP in [6] and in test [8] were 16 mmHg and 25 mmHg, respectively. For the same compound, the Heart rate in test [7] was determined as 41 beats min-1.

With `N=C(N)NCCN1CCCCCCC1` [GUANETHIDINE], the figures for the BP in test [9] and in [12] were -29 mmHg and -22 mmHg, respectively. For the same compound, the Heart rate in test [10] was -24 beats min-1. Moreover, the dP/dt in [11] was -1090 mmHg s-1.

For the compound `C[N+](C)(C)CCCCCC[N+](C)(C)C.[Cl-].[Cl-]` [HEXAMETHONIUM CHLORIDE], in test [13], the dP/dt was -4421 mmHg s-1. Besides, the figures for the BP in test [14] and in test [16] were -48 mmHg and -40 mmHg, respectively. In test [15], this compound came in with a Heart rate of -46 beats min-1.

With `CC(C)NCC(O)c1ccc(O)c(O)c1` (configuration not stated) [ISOPROTERENOL], the BP in [17] is listed as -31 mmHg; in test [19], -20 mmHg. Besides, the Heart rate in test [18] is 46 beats min-1. For the same compound, in test [20], the dP/dt came to 9844 mmHg s-1.

In turn, `NC[C@H](O)c1ccc(O)c(O)c1` [NOREPINEPHRINE] registered a dP/dt in test [5] of 5564 mmHg s-1. For the same compound, the BP in [6] is 25 mmHg; in [8], 43 mmHg. In [7], this compound displayed a Heart rate of 28 beats min-1.

As to `COc1ccc(Cc2nccc3cc(OC)c(OC)cc23)cc1OC` [PAPAVERINE], the Heart rate in test [21] is -18 beats min-1. In addition, the BP in test [22] is reported as -20 mmHg; in [23] it was -15 mmHg. For the same compound, the dP/dt in test [24] was -1204 mmHg s-1.

For `COC(=O)[C@H]1[C@H]2C[C@@H]3c4[nH]c5cc(OC)ccc5c4CCN3C[C@H]2C[C@@H](OC(=O)c2cc(OC)c(OC)c(OC)c2)[C@@H]1OC` [RESERPINE], the Heart rate in test [25] is reported as -51 beats min-1. The dP/dt in test [26] is -1438 mmHg s-1. The BP is on record as -35 mmHg in [27] and -29 mmHg in test [28].
